Assay results gathered from unrelated publications.
CDK4 with cyclin D3: Cyclin-dependent kinase 4, with cyclin D3 (CDK4, Homo sapiens, UniProt P11802)
CDK4 with cyclin D1: Cyclin-dependent kinase 4, with cyclin D1 (CDK4, Homo sapiens, UniProt P11802)
CDK4: Cyclin-dependent kinase 4 (CDK4, Homo sapiens, UniProt P11802)

SMILES	target	test	setting	remaining binding
O=C(c1ccc(Nc2ncc(Cl)c(-c3ccc(Cl)s3)n2)cc1)N1CCC(N2CCCC2)CC1	CDK4 with cyclin D3	binding, competition with immobilised ligand	1 µM	0.9%
CC(=O)c1c(NS(C)(=O)=O)c2cc(-c3ccc(Cl)cc3)c(-c3ccc(Cl)cc3Cl)nc2n(C)c1=O	CDK4 with cyclin D1	cell-free assay, competition with immobilised ligand	1 µM	100%
O=C(NCCCN1CCOCC1)c1ccc(Nc2nccc(-c3cc4ccccc4s3)n2)cc1	CDK4 with cyclin D1	binding, competition with immobilised ligand	1 µM	83%
COc1cnc(Nc2cccc(S(N)(=O)=O)c2)nc1N1CCN(c2ccccc2)C(=O)C1	CDK4 with cyclin D1	binding, competition with immobilised ligand	1 µM	100%
CN(C)CC#Cc1ccc(OCCCc2sc(N3CCc4cccc(C(=O)Nc5nc6ccccc6s5)c4C3)nc2C(=O)O)c(F)c1	CDK4 with cyclin D3	cell-free assay, competition with immobilised ligand	1 µM	100%
FC(F)(F)Oc1cccc(-c2cnc3ccc(-c4ccncc4)nn23)c1	CDK4 with cyclin D1	cell-free assay, competition with immobilised ligand	5 µM	46%
O=C(O)c1cc(-c2ccc(C3CCNCC3)cc2)c2ccc(-c3ccc(C(F)(F)F)cc3)cc2c1	CDK4 with cyclin D3	cell-free assay, competition with immobilised ligand	1 µM	100%
CNC(=O)[C@@H]1CC[C@@H](n2c(-c3ccc4cnccc4c3)nc3ccc(C(=O)NCc4cccc(C(N)=O)c4)cc32)C1	CDK4	binding, competition with immobilised ligand	1 µM	100%
COc1ccnn2ncc(-c3ccnc(N(C)C)n3)c12	CDK4 with cyclin D1	binding	1 µM	97%
CNCc1ccccc1-c1csc([C@H](C)Nc2nc(C)nc3cc(OC)c(OC)cc23)c1	CDK4 with cyclin D3	cell-free assay, competition with immobilised ligand	1 µM	96%
C[C@@H](c1ccc(-n2cnc3c(N)ncnc32)cc1)N1CCc2nn(C)c(Cc3ccccc3)c2C1=O	CDK4	binding, competition with immobilised ligand	0.1 µM	85%
C=CC(=O)N1CCC(C(=O)NCC(=O)N2CCN(c3nc(-c4cnc(N)nc4C(F)F)nc(N4CCOCC4)n3)CC2)CC1	CDK4	binding, competition with immobilised ligand	1 µM	92%
N[C@H]1CCN(c2nccc(-c3cnn4ncccc34)n2)C1	CDK4	binding	1 µM	75%
O=C(Nc1c[nH]nc1C(=O)NC1CCNCC1)c1cc(F)cc(F)c1	CDK4	binding, competition with immobilised ligand	1 µM	100%
O=C(NCCCN1CCOCC1)c1ccc(Nc2ncc(Cl)c(-c3ccc(Cl)s3)n2)cc1	CDK4 with cyclin D1	binding, competition with immobilised ligand	1 µM	0.5%
COc1ncc2cc3ccccc3nc2c1C#N	CDK4	cell-free assay, competition with immobilised ligand	5 µM	74%
CCCCN(CCCC)C(=O)CN1C[C@@H](c2cc(OC)c3c(c2)OCO3)[C@H](C(=O)O)[C@H]1CC(C)(C)CCC	CDK4	cell-free assay, competition with immobilised ligand	1 µM	100%

SMILES	target	test	setting	remaining binding
C[C@H]1CCN(c2nccc(-c3cnn4ncccc34)n2)C1	CDK4	binding	1 µM	95%
CC(C)CC(=O)N1CCc2nc(-c3ccc(Br)cc3)nc(N(C)Cc3ccccc3)c2C1	CDK4 with cyclin D3	cell-free assay, competition with immobilised ligand	0.1 µM	100%
Nc1ncc2c(n1)-c1c([nH]c3ccc(C#CC4CC4)cc13)CCCC2	CDK4	binding, competition with immobilised ligand	1 µM	84%
Cc1cnc(Nc2ccc(C(=O)N3CCC(N4CCCC4)CC3)cc2)nc1-c1cc2ccccc2s1	CDK4 with cyclin D3	binding, competition with immobilised ligand	1 µM	2.7%
c1cncc(-c2cccc(Nc3nccc(NC4CCCCC4)n3)c2)c1	CDK4 with cyclin D1	binding, competition with immobilised ligand	10 µM	100%
CN(C)c1ncc(F)c(-c2cnn3ncccc23)n1	CDK4	binding	1 µM	100%
Cc1cc(NC(=O)c2cccc(S(F)(F)(F)(F)F)c2)cc(-n2ccn3nc(-c4cccnc4)cc23)c1	CDK4	cell-free assay, competition with immobilised ligand	1 µM	79.3%
CCN1CCN(Cc2ccc(C(=O)Nc3ccc(C)c(Oc4ccc5c(c4)CC(=O)N5)c3)cc2C(F)(F)F)CC1	CDK4 with cyclin D3	binding, competition with immobilised ligand	1 µM	100%
Cc1c[nH]c2nccc(Oc3c(F)cc(Nc4cc(Cl)nc(N)n4)cc3F)c12	CDK4	cell-free assay, competition with immobilised ligand	0.1 µM	67%
CN(c1nccc(-c2cnn3ncccc23)n1)C1CC1	CDK4	binding	1 µM	100%
O=C(c1ccc(Nc2nccc(-c3cc4ccccc4s3)n2)cc1)N1CCC(N2CCCC2)CC1	CDK4	binding, competition with immobilised ligand	1 µM	88%
O=C(NCC1CCOCC1)c1n[nH]cc1NC(=O)c1c(F)cccc1F	CDK4	binding, competition with immobilised ligand	1 µM	92%
c1cnn2ncc(-c3ccnc(N4CCC45COC5)n3)c2c1	CDK4	binding	1 µM	78%
O=C(c1ccc(Nc2ncc(Cl)c(-c3cc4ccccc4s3)n2)cc1)N1CCC(N2CCCC2)CC1	CDK4 with cyclin D1	binding, competition with immobilised ligand	1 µM	3.6%
COc1cnc(Nc2cccc(S(N)(=O)=O)c2)nc1N1CCN(c2ccccc2)CC1	CDK4 with cyclin D3	binding, competition with immobilised ligand	1 µM	93%
CC1CCCN1c1nccc(-c2cnn3ncccc23)n1 (stereo not drawn)	CDK4 with cyclin D3	binding	1 µM	100%
